Calls of active or inactive are those of the source. No cut-off for these calls is given here.
Key:
Mus musculus [1] = test: Antiinflammatory activity in C57BL/6 mouse model of poly(I:C)-induced acute airway inflammation assessed as decrease in IL-6 gene expression in lung tissue at 10 mg/kg, po administered 1 day prior to poly(I:C) stimulation; type: functional, organism-based
[2] = target: T1, Bromodomain-containing protein 4 (Homo sapiens, UniProt O60885)
[3] = Cmax in rat at 10 mg/kg, iv; type: ADME, organism-based; set-up: route intravenous, dose 10 mg/kg; conditions: in vivo
[4] = target: T1, Bromodomain-containing protein 4; remark: listed apart in the source
[5] = target: T2, Bromodomain-containing protein 3 (Homo sapiens, UniProt Q15059); test: Binding affinity BRD3 BD2 (unknown origin) incubated for 1 hr by TR-FRET assay
T2 sequence (Q15059 whole entry): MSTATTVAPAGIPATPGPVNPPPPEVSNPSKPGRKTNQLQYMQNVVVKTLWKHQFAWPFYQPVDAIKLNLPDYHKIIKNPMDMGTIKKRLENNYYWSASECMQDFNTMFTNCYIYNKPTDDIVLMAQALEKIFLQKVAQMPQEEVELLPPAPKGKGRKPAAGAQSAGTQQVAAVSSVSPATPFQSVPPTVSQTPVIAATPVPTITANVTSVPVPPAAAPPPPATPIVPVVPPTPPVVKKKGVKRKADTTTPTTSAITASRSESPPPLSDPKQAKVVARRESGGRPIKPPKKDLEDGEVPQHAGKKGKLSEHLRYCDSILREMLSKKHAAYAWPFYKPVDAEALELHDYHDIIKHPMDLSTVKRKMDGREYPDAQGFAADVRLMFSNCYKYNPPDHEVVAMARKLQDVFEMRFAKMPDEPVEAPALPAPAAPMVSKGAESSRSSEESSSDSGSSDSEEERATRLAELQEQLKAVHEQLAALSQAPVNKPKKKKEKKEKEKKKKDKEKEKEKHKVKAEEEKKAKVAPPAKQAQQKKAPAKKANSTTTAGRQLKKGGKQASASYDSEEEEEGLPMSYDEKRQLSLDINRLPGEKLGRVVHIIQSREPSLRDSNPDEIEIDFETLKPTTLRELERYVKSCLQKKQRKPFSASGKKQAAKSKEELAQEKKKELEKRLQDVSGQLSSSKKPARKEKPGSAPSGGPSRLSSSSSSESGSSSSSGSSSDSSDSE

[6] = target: T1, Bromodomain-containing protein 4; remark: listed apart in the source
[7] = target: T3, Bromodomain testis-specific protein (Homo sapiens, UniProt Q58F21); test: Binding affinity BRDT BD1 (unknown origin) incubated for 1 hr by TR-FRET assay
[8] = tested on: Bromodomain-containing protein 4 (Homo sapiens), O60885 [E151A]
Mus musculus [9] = test: Antiinflammatory activity in C57BL/6 mouse model of poly(I:C)-induced acute airway inflammation assessed as decrease in KC level in BALF at 10 mg/kg, po administered 1 day prior to poly(I:C) stimulation; type: functional, organism-based
[10] = Antiinflammatory activity in human SAEC assessed as inhibition of Poly(I:C) induced CIG5 expression pretreated for 24 hrs followed by Poly(I:C) addition for 4 hrs by qRT-PCR analysis; type: functional, cell-based
Outline: (§1)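 Poly(I:C) 10 μg/mL then added for 4 h. CIG5 or IL-6 mRNA measured by qRT-PCR (ΔΔCt, PPIA normalized). IC50 from a four-parameter fit, mean ± SD of three independent runs.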

[11] = Clearance in rat at 10 mg/kg, iv; type: ADME, organism-based; conditions: in vivo
Mus musculus [12] = test: Antiinflammatory activity in C57BL/6 mouse model of poly(I:C)-induced acute airway inflammation assessed as decrease in MCP-1 level in BALF at 10 mg/kg, po administered 1 day prior to poly(I:C) stimulation; type: functional, organism-based
[13] = AUC (0 to t) in rat at 10 mg/kg, iv; type: ADME, organism-based; set-up: dose 10 mg/kg; conditions: in vivo
[14] = AUC (0 to t) in rat at 20 mg/kg, po; type: ADME, organism-based; set-up: dose 20 mg/kg; conditions: in vivo
Mus musculus [15] = test: Antiinflammatory activity in C57BL/6 mouse model of poly(I:C)-induced acute airway inflammation assessed as inhibition of neutrophilic inflammation around small sized airways at 10 mg/kg, po administered 1 day prior to poly(I:C) stimulation by H and E staining based analysis; type: functional; set-up: scale not given: the % may be the effect or the level left
[16] = target: T1, Bromodomain-containing protein 4; remark: listed apart in the source
Mus musculus [17] = test: Antiinflammatory activity in C57BL/6 mouse model of poly(I:C)-induced acute airway inflammation assessed as inhibition of neutrophilic inflammation around medium sized airways at 10 mg/kg, po administered 1 day prior to poly(I:C) stimulation by H and E staining based analysis; type: functional; set-up: scale not given: the % may be the effect or the level left
[18] = Cmax in rat at 20 mg/kg, po; type: ADME, organism-based; set-up: route oral, dose 20 mg/kg; conditions: in vivo
[19] = target: T1, Bromodomain-containing protein 4; remark: listed apart in the source
[20] = Antiinflammatory activity in human SAEC assessed as inhibition of Poly(I:C) induced IL-6 expression pretreated for 24 hrs followed by Poly(I:C) addition for 4 hrs by qRT-PCR analysis; type: functional, cell-based; outline: as §1
[21] = Half life in rat at 10 mg/kg, iv; type: ADME, organism-based; conditions: in vivo
[22] = tested on: Bromodomain-containing protein 4 (Homo sapiens), O60885 [E151A]; remark: listed apart in the source
[23] = target: T1, Bromodomain-containing protein 4; remark: listed apart in the source
Mus musculus [24] = test: Antiinflammatory activity in C57BL/6 mouse model of poly(I:C)-induced acute airway inflammation assessed as decrease in total cells level in BALF at 10 mg/kg, po administered 1 day prior to poly(I:C) stimulation; type: functional, organism-based
[25] = target: T1, Bromodomain-containing protein 4; test: Binding affinity to wild type human BRD4 BD2 (349 to 461 residues) expressed in bacterial competent cells assessed as increase in thermal stability by thermal shift assay
CREB-binding protein = CREB-binding protein (Homo sapiens, UniProt Q92793); test: Binding affinity CBP (unknown origin) incubated for 1 hr by TR-FRET assay
Chain of CREB-binding protein (Q92793 whole entry): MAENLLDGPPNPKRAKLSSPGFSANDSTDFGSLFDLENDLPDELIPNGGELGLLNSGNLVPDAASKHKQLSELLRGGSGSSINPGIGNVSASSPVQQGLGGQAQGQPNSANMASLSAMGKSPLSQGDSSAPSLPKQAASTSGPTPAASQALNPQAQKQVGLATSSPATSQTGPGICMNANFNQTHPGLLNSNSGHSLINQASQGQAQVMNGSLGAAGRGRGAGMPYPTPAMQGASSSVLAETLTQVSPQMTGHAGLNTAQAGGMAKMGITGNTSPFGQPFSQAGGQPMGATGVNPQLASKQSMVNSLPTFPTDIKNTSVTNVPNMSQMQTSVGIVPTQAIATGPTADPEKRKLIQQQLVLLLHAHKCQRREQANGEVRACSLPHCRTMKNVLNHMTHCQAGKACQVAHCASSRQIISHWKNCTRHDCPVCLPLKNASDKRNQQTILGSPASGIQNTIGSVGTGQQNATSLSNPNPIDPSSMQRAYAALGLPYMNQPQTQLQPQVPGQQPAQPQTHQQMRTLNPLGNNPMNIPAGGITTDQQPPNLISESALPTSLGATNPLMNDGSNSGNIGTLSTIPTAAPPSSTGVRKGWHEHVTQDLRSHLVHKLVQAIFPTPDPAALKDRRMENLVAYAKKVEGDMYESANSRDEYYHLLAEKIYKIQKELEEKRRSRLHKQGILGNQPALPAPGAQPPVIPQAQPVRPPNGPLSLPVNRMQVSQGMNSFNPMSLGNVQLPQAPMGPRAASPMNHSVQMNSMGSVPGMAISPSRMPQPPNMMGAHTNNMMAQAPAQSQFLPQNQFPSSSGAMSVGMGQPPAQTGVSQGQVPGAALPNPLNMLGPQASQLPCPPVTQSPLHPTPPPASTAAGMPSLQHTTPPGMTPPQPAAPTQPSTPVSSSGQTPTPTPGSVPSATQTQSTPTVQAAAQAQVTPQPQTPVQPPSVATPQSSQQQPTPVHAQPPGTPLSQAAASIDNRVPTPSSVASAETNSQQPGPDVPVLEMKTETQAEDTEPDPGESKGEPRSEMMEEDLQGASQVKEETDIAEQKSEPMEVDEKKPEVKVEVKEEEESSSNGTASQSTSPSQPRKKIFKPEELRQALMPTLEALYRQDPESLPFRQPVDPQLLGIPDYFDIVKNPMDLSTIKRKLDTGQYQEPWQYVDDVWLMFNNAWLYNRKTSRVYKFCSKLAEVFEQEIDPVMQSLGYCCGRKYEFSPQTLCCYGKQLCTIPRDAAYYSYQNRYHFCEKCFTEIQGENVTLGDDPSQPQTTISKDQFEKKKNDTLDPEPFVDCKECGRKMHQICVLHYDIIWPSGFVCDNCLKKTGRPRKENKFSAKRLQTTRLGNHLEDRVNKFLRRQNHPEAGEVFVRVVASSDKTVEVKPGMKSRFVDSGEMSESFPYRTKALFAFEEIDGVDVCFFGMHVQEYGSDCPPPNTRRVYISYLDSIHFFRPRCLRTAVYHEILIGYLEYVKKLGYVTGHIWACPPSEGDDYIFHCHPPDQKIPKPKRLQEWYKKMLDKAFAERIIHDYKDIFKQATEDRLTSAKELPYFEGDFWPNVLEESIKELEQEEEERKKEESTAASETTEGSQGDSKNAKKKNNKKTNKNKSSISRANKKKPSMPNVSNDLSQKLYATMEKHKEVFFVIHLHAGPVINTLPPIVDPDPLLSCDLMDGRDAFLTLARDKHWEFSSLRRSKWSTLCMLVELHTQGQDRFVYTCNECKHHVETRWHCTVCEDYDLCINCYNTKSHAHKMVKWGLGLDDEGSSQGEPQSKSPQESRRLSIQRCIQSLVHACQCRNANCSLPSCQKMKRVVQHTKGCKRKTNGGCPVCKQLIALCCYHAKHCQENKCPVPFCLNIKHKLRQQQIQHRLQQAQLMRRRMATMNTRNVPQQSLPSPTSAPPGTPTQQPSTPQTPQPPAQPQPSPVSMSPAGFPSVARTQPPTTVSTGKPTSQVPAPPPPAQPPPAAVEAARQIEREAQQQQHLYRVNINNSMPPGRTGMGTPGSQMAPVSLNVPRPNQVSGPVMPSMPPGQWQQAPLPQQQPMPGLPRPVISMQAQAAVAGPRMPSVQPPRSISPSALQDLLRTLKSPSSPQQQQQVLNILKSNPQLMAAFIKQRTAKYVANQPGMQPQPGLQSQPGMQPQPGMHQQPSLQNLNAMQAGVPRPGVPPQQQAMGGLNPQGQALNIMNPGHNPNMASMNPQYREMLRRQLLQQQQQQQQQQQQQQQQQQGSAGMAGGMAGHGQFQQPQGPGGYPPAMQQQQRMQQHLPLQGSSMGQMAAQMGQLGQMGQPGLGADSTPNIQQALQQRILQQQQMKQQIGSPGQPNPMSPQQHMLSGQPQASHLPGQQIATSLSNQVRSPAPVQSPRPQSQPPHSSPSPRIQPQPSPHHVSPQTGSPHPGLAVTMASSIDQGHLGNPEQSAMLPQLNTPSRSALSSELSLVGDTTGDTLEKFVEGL

[26] = target: T1, Bromodomain-containing protein 4; remark: listed apart in the source
Mus musculus [27] = test: Antiinflammatory activity in C57BL/6 mouse model of poly(I:C)-induced acute airway inflammation assessed as decrease in KC gene expression in lung tissue at 10 mg/kg, po administered 1 day prior to poly(I:C) stimulation; type: functional, organism-based
[28] = tested on: Bromodomain-containing protein 4 (Homo sapiens), O60885 [E151A]; remark: listed apart in the source
Mus musculus [29] = test: Antiinflammatory activity in C57BL/6 mouse model of poly(I:C)-induced acute airway inflammation assessed as decrease in neutrophils level in BALF at 10 mg/kg, po administered 1 day prior to poly(I:C) stimulation; type: functional, organism-based
[30] = target: T3, Bromodomain testis-specific protein; test: Binding affinity BRDT BD2 (unknown origin) incubated for 1 hr by TR-FRET assay
Mus musculus [31] = test: Antiinflammatory activity in C57BL/6 mouse model of poly(I:C)-induced acute airway inflammation assessed as decrease in IL-6 level in BALF at 10 mg/kg, po administered 1 day prior to poly(I:C) stimulation; type: functional, organism-based
[32] = target: T2, Bromodomain-containing protein 3; test: Binding affinity BRD3 BD1 (unknown origin) incubated for 1 hr by TR-FRET assay
SAEC = test: Antiinflammatory activity in human SAEC assessed as decrease in H3K122Ac accumulation by immunofluorescence analysis; type: functional, cell-based
Outline: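 Immortalized human small airway epithelial cells stimulated with poly(I:C) at 10 μg/mL. H3K122Ac detected by immunofluorescence and quantified as fold change in total fluorescence intensity.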

Mus musculus [33] = test: Antiinflammatory activity in C57BL/6 mouse model of poly(I:C)-induced acute airway inflammation assessed as decrease in ISG54 gene expression in lung tissue at 10 mg/kg, po administered 1 day prior to poly(I:C) stimulation; type: functional, organism-based
Mus musculus [34] = test: Antiinflammatory activity in C57BL/6 mouse model of poly(I:C)-induced acute airway inflammation assessed as decrease in H3K122Ac accumulation in lung tissue at 10 mg/kg, po administered 1 day prior to poly(I:C) stimulation by immunofluorescence analysis; type: functional, organism-based
Outline: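 Same mouse model: 10 mg/kg po one day before, plus a second dose with intranasal poly(I:C) (300 μg). Lungs collected one day later. H3K122Ac detected by immunofluorescence on paraffin lung sections and quantified as fold change in total fluorescence intensity.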

O=C(Nc1ccc(C(F)(F)F)cc1)Nc1ccc(S(=O)(=O)N2CCC[C@H]2CN2CCOCC2)cc1
Activity (Mus musculus [1]): inactive | ΔTm [2]: 13.3 °C | Cmax [3]: 1920 ng/mL | ΔTm [4]: 15.5 °C | IC50 [5]: 2000 nM | ΔTm [6]: 0.9 °C | IC50 [7]: 2420 nM | ΔTm [8]: 0.7 °C | Activity (Mus musculus [9]): inactive | IC50 [10]: 200 nM | clearance [11]: 75 mL/min/kg | Activity (Mus musculus [12]): inactive | AUC(0-t) [13]: 2170 ng·h/mL | AUC(0-t) [14]: 602 ng·h/mL | Activity (Mus musculus [15]): 100% | ΔTm [16]: 6.6 °C | Activity (Mus musculus [17]): 100% | Cmax [18]: 86.9 ng/mL | ΔTm [19]: 5.8 °C | IC50 [20]: 370 nM | half-life [21]: 2.5 h | ΔTm [22]: 0.1 °C | ΔTm [23]: 4.5 °C | Activity (Mus musculus [24]): Active | Activity [25]: inactive | IC50 (CREB-binding protein): > 10000 nM | ΔTm [26]: 15.8 °C | Activity (Mus musculus [27]): inactive | ΔTm [28]: 0.7 °C | Activity (Mus musculus [29]): Active | IC50 [30]: 1900 nM | Activity (Mus musculus [31]): inactive | IC50 [32]: 2180 nM | Activity (SAEC): Active | Activity (Mus musculus [33]): Active | Activity (Mus musculus [34]): Active
